Data published in ChEMBL document CHEMBL1944595, “1,4-diarylpiperazines and analogs as anti-tubercular agents: synthesis and biological evaluation” (Eur J Med Chem, 2012).

Experiments:
[1] = Cytotoxicity against human HepG2/C3A cells after 24 hrs by neutral red assay; assay type: cell-based
Outline: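 C3A cells seeded at 40 000 per well and allowed to recover. Exposed 24 h at 37 °C, 5% CO2 to serial dilutions in DMEM + 10% FCS, tested from 10 to 0.1. Then 3 h neutral red uptake, extracted with ethanol/acetic acid, OD read at 530 nm with 620 nm reference. NI50 is the concentration reducing uptake by 50%.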

[2] = Selectivity index, ratio of IC50 for human HepG2/C3A cells to MIC for Mycobacterium tuberculosis H37Rv; assay type: functional
Outline: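 Selectivity index calculated as C3A neutral red NI50 (24 h) divided by the H37Rv luminometric MIC50.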

## Cl.N=C(N)c1ccc(N2CCN(c3ccccc3)CC2)cc1
[1]
  IC50: 66.9 µM
[2]
  Selectivity Index: 2.26

## CNC(=N)c1ccc(N2CCN(c3ccccc3)CC2)cc1.Cl
[1]
  IC50: 71 µM
[2]
  Selectivity Index: 4.45

## CCNC(=N)c1ccc(N2CCN(c3ccccc3)CC2)cc1.Cl
[1]
  IC50: 41.7 µM
[2]
  Selectivity Index: 3.49

## CCCNC(=N)c1ccc(N2CCN(c3ccccc3)CC2)cc1.Cl
[1]
  IC50: 27.5 µM
[2]
  Selectivity Index: 3.92

## CCCCNC(=N)c1ccc(N2CCN(c3ccccc3)CC2)cc1.Cl
[1]
  IC50: 17.4 µM
[2]
  Selectivity Index: 8.03

## CCCCCNC(=N)c1ccc(N2CCN(c3ccccc3)CC2)cc1.Cl
[1]
  IC50: 11.2 µM
[2]
  Selectivity Index: 9.39

## CCCCCCNC(=N)c1ccc(N2CCN(c3ccccc3)CC2)cc1.Cl
[1]
  IC50: 6.71 µM
[2]
  Selectivity Index: 25.38

## CCCCCCCNC(=N)c1ccc(N2CCN(c3ccccc3)CC2)cc1.Cl
[1]
  IC50: 5.21 µM
[2]
  Selectivity Index: 57.2

## CCCCCCCCNC(=N)c1ccc(N2CCN(c3ccccc3)CC2)cc1.Cl
[1]
  IC50: 5.18 µM
[2]
  Selectivity Index: 72.19

## CCCCCCCCCCCCNC(=N)c1ccc(N2CCN(c3ccccc3)CC2)cc1.Cl
[1]
  IC50: 5.61 µM
[2]
  Selectivity Index: 107.52
